Assay outcomes (PubChem BioAssay)
PglD DTNB – C. jejuni PglD acetyltransferase inhibitors, primary screen, biochemical, DTNB colorimetric, single point; AID 602405, 2012; 360,000 compounds, 0.098% hits; inhibition, % at 12.5 µM; purified PglD enzyme, DTNB colorimetric CoA detection; in the data active means inhibition above about 16%, passing the limit was not always enough
miR-122 sensor – miR-122 Renilla sensor signal increase in Huh7, primary screen, miR-122 inhibitor project, cell-based, single point, plate reader | 340,000 compounds, 0.3% hits | activation (reporter increase), % at 12.5 µM | Huh7 miR-122 Renilla luciferase sensor, 48 h; neutral wells = 0, positive control = 100 | AID 602342, 2012;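 active means mean replicate activation score at least 90 and every replicate individually at or above 90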;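 further: higher luciferase means less miR-122 activity so hits act as miR-122 inhibitors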
CAL PDZ FP-1 – CAL PDZ peptide-binding inhibitors, primary screen, biochemical, fluorescence polarization, Cer-tagged CAL PDZ, HTS. Golgi-associated PDZ and coiled-coil motif-containing protein (Homo sapiens), Q9HD26. purified CAL PDZ, TMR-peptide fluorescence polarization, 1 h. inhibition, % at 20 µM. 330,000 compounds, 0.02% hits. AID 504414, 2011;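 active means highest replicate inhibition of at least 40%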;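 further: plate controls were DMSO neutral control wells for no effect and unlabeled competitor peptide control wells for full effect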
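material = purified tagged CAL PDZ domain construct (CerCALP) | buffer or medium = sodium phosphate/NaCl buffer pH 7.4 with TCEP, IgG, Thesit | reagent = TMR-labelled reporter peptide T*-PRC34 bound in PDZ groove | incubation = 1 h room-temperature incubation prior to read | measured by = fluorescence polarization (mP) | evaluation = percent inhibition from loss of millipolarization | control set = unlabelled peptide and DMSO controls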
Cneo AK release – Cryptococcus neoformans cell lysis inducers, primary screen, AK release luminescence, single concentration. 360,000 compounds, 0.2% hits. AID 651654, 2012. lysis activity, % at 15 µM. C. neoformans lysis, adenylate kinase release luminescence, 4 h; normalised: neutral wells 0, clomiphene wells 100;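 active means mean lysis activity across replicates of at least 80%, whatever share of replicates individually reach that level; inactive means mean lysis activity below 80%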
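Test system: log-phase Cryptococcus neoformans yeast cells; Quantity: yeast cell density of 5 × 10^6 cells/mL; Buffer or medium: YPD; Doses: single compound concentration per well; Timing: 4 h at 37 °C static, read 1 h later; Measured by: AK luminescence; Read-out basis: lysis from increased AK signal; Control set: Clomiphene as positive control.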
CAL PDZ FP-2 – untagged CAL PDZ binding inhibitors, primary screen, biochemical, fluorescence polarization, HTS | purified CAL PDZ, TMR-peptide fluorescence polarization, 1 h | Golgi-associated PDZ and coiled-coil motif-containing protein (Homo sapiens), Q9HD26 | 300,000 compounds, 0.92% hits | inhibition, % at 24.9 µM;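 active means mean inhibition of at least 30% with at least half of replicates also reaching 30%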;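 further: 0% = DMSO neutral control and 100% = excess unlabeled competitor peptide PRC23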
* marks the source's active call; other numbers are inactive results; [ ] = another dose, or the depositor's remark. The list is not random: actives were taken first. Their share in the collection is about 1.1%.

What do the screens show for `Cc1nc2ccccc2c(=O)n1-c1cccc(O)c1`?
PglD DTNB: -2.3; miR-122 sensor: -15.3; Cneo AK release: -1.6; CAL PDZ FP-2: 0.3

What do the screens show for `COc1ccc(-c2ccc3c(c2)CN(C(=S)NCCc2ccccc2)Cc2cnnn2-3)cc1`?
PglD DTNB: 3.6; miR-122 sensor: 119.1*; Cneo AK release: 0.4

How did COc1ccc(-c2ccc3n(c2=O)C[C@@H]2[C@@H](CO)[C@H](C(=O)O)[C@H]3N2C(=O)c2ccccc2F)cc1 do in these assays?
PglD DTNB: -1.2; Cneo AK release: -2.4

How did COc1cc(OC)c(OC)cc1/C=C1\C(=O)NC(=O)N(Cc2ccccc2)C1=O do in these assays?
PglD DTNB: 3.4; miR-122 sensor: -4.1; CAL PDZ FP-1: 0.1; Cneo AK release: -0.9; CAL PDZ FP-2: 67.0*

Results for O=C(c1ccc2c(c1)OCO2)C1CCCN(Cc2c(F)cccc2Cl)C1 (stereo not given) ?
PglD DTNB: 6.2; CAL PDZ FP-1: -0.5; Cneo AK release: 4.1

What do the screens show for `CC(=NCc1cccnc1)c1c(O)n(-c2ccc(Cl)cc2)c(=O)[nH]c1=O`?
CAL PDZ FP-1: -0.3; CAL PDZ FP-2: 45.5*

What do the screens show for `C[C@@H]1O[C@@H](O[C@H]2C[C@@H](O)[C@]3(CO)[C@H]4[C@H](O)C[C@]5(C)[C@@H](C6COC(=O)C6)CC[C@]5(O)[C@@H]4CC[C@]3(O)C2)[C@H](O)[C@H](O)[C@H]1O` (stereo not given in full)?
PglD DTNB: 5.0; miR-122 sensor: 113.6*; CAL PDZ FP-1: -0.5; Cneo AK release: 0.3; CAL PDZ FP-2: -2.0

How did COC(=O)[C@@H]1[C@@H](CO)[C@@H]2Cn3c(ccc(C4=CCCC4)c3=O)[C@H]1N2C(=O)CC1CC1 do in these assays?
PglD DTNB: -0.5; miR-122 sensor: -4.9[16.7 µM]; Cneo AK release: -5.8

Results for CCn1c(O)c(/C=N/NC(=O)c2ccccc2)c(=O)[nH]c1=S ?
CAL PDZ FP-1: -0.3; CAL PDZ FP-2: 74.2*

How did CC1CN=C(Nc2ccc(F)c(Cl)c2)S1 (stereo not given) do in these assays?
CAL PDZ FP-1: 0.4; CAL PDZ FP-2: 54.2*

Results for O=C(N/N=C/c1c(O)n(CCc2ccc(F)cc2)c(=O)[nH]c1=O)c1ccccc1 ?
PglD DTNB: 7.7; miR-122 sensor: -2.6; Cneo AK release: 0.3

How did CCOP(=O)(CCP(=O)(OCC)OCC)OCC.C[CH2][Sn]([Cl])([Cl])[CH2]C do in these assays?
miR-122 sensor: 22.2; CAL PDZ FP-1: 0.6; CAL PDZ FP-2: -0.9

How did CCN1[C@@H]2c3ccc(-c4cccc(OC)c4)c(=O)n3C[C@H]1[C@H](CO)[C@H]2C(=O)OC do in these assays?
PglD DTNB: -4.9; miR-122 sensor: 3.1[16.7 µM]; Cneo AK release: -1.8

What do the screens show for `Cc1ccc(-c2nc3ccccc3c(=O)n2-c2cccc(O)c2)cc1`?
miR-122 sensor: 1.6; CAL PDZ FP-1: -2.7; CAL PDZ FP-2: 57.5*

What do the screens show for `O=C(c1ccc2c(c1)OCO2)C1CCCN(CC2CCCCC2)C1` (stereo not given)?
CAL PDZ FP-1: -1.5; CAL PDZ FP-2: 78.4*

What do the screens show for `COc1ccc(C#Cc2ccc([C@H]3[C@H]4CN(C(=O)Cc5cccnc5)CCCCN4[C@H]3CO)cc2)cc1`?
PglD DTNB: -0.7; miR-122 sensor: -16.0[16.7 µM]; Cneo AK release: -0.1

How did COC(=O)[C@H]1[C@H](CO)[C@H]2Cn3c(cccc3=O)[C@@H]1N2C(=O)C1CCCC1 do in these assays?
PglD DTNB: 3.4; miR-122 sensor: 33.9[16.7 µM]; Cneo AK release: -8.6

What do the screens show for `COc1cc(OC)c(OC)cc1/C=C1/C(=O)NC(=O)N(Cc2ccccc2)C1=O`?
PglD DTNB: -0.4; CAL PDZ FP-1: 0.5; Cneo AK release: 2.5

How did CC(=O)OC1(C)CC(C)C(=O)C(C(O)CC2CC(=O)NC(=O)C2)C1 (stereo not given) do in these assays?
PglD DTNB: -2.6; miR-122 sensor: -11.6; CAL PDZ FP-1: -0.5; Cneo AK release: 97.8*; CAL PDZ FP-2: -4.2
